A short description of test [1]: Her2 expression decrease, cell viability multiplex – SKBR3 breast tumor cells, AlphaScreen, ATP viability, primary screen (AID 461;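 active = Her2 level under about 52% in both replicate screens, with viability over 70% of control, limit read from the data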;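 as to Her2 level: lower value means less Her2 protein in the cells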;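 as to viability: percent of carrier control wells set as 100% viability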). The settings on record: SKBR3 Her2 protein level, 18-24 h, measured here: SKBR3 viability, ATP luminescence, at 10 µM. For orientation: In Alpha technology, singlet oxygen from a donor bead excites a nearby acceptor bead.
For test [2], the target named is Receptor tyrosine-protein kinase erbB-2 (Homo sapiens) (UniProt P04626). Described as above. The settings on record: 18-24 h, at 10 µM, stronger effect = lower value.
The nature of test [3]: reduced viability of SK-BR-3 breast cancer cells – cell-based, 24 h, human, pilot screen (AID 572).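 Also: compound exposure lasted between 18 and 24 h rather than exactly 24 h; 100% = carrier-treated control wells.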 The note with it: SK-BR-3 viability, CellTiter-Glo luminescence, at 10 µM, stronger effect = lower value. (In general: In ATP-based viability assays light output follows the ATP content of the culture.)
Test [4] in a line: HUVEC growth inhibition – cell-based, human, primary screen (AID 575;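 active = viability at or below 30% in both replicate assays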;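 also: 100% = median of untreated cell wells with 0.1% DMSO on each plate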). The settings on record: HUVEC proliferation, CellTiter-Glo luminescence, 72 h; at 10 µM; stronger effect = lower value. The gist of the method: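 Material: primary human umbilical vein endothelial cells / Schedule: 72 h exposure, 37 °C, 5% CO2, 30 min RT equilibration / Signal: ATP-based CellTiter-Glo luminescent read / Read-out basis: percent of median DMSO-control luminescence / Control set: 32 DMSO-only cell-control wells (high), 32 MePR drug-control wells (low) per plate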

Test [5] can be described thus: H69AR cell proliferation blockers – human, duplicate replicates, primary screen (AID 580;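 active = viability at or under a set limit in both replicates, limit being median viability minus 3 SD, cut at about 48% in these data, passing the limit was not always enough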;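 also: 100% = mean luminescence of untreated wells and 0% = no signal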). The note with it: H69AR lung tumor cells viability, ATP luminescence, 72 h; at 10 µM; stronger effect = lower value.
Test [6] can be described thus: MRP1 drug-resistance reversers in H69AR cells – cell-based, doxorubicin co-treatment, pilot screen (AID 601;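 active = viability loss from added drug above about 55%, and viability with drug at most 40%, in both replicates, limit read from the data, passing the limit was not always enough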). The settings on record: CellTiter-Glo, 72 h, at 10 µM; for differential viability (reversal): stronger effect = higher value.
A short description of test [7]: yeast transport mutant growth inhibition pilot in 384-well plates, post-Golgi transport modulator project (AID 636; in the data active = inhibition above about 31%). The settings on record: absorbance 615 nm, about 18 h, stronger effect = higher value.
Test [8] in a line: growth suppression of yeast trafficking mutant, preliminary HTS, modulators of trafficking downstream of Golgi apparatus project, 1536-format plate, OD 615 nm (AID 637; in the data active = inhibition above about 30%). The settings on record: yeast transport mutant growth, absorbance 615 nm, 18 h; stronger effect = higher value.
Setting [9] is: H69AR cells + 2 uM doxorubicin, measured here: viability with 2 uM doxorubicin, stronger effect = lower value.
Where [10] appears, read: H69AR cells, compound alone cytotoxicity.

Calls of active or inactive are those of the source.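 The calls were made as follows, unless noted: active = viability at or below 10% of carrier control in both of two separate runs; inconclusive = viability at or below 10% in only one of the two runs; inactive = the rest.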

The viability is a read-out of living cells in per cent, often relative to untreated cells. In general, inhibition refers to the change of the read-out against control, counted positive when it falls.

Chain of Receptor tyrosine-protein kinase erbB-2 (Homo sapiens) (P04626 whole entry, looked up): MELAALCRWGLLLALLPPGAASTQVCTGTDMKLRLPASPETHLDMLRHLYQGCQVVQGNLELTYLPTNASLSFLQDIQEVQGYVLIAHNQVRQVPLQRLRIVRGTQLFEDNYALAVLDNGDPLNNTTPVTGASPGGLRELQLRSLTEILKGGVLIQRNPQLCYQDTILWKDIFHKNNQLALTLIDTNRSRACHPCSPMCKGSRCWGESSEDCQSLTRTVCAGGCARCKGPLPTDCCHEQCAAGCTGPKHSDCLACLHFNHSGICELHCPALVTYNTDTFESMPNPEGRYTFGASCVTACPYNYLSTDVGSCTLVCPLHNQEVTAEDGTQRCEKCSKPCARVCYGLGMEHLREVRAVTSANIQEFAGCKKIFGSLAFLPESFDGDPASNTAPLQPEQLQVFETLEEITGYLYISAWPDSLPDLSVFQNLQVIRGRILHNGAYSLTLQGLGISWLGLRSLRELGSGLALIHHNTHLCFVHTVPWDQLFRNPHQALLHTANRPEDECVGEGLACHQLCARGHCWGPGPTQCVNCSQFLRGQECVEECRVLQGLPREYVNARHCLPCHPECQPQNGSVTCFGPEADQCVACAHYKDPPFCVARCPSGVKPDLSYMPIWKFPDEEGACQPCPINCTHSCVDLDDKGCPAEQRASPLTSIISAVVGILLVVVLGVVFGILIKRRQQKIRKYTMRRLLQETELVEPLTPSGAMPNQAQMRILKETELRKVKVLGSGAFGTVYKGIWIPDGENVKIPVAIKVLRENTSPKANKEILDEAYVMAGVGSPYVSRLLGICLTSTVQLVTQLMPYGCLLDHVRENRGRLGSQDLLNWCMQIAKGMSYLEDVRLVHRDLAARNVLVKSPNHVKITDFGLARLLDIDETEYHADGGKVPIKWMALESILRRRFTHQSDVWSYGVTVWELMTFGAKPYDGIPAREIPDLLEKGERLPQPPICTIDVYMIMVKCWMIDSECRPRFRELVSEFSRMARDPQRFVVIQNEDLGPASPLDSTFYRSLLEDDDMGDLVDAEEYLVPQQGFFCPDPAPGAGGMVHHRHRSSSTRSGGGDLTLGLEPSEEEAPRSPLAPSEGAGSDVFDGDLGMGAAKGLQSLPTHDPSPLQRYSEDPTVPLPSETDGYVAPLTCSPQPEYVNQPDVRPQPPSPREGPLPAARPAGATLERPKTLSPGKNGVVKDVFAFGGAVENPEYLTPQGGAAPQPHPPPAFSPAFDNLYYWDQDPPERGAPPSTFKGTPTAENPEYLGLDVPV

Regarding `CN(C)C=Nc1nonc1N`, the viability in test [1] is 110%; in test [3], 110% (inactive); in test [4], 95.3% (inactive); in test [5], 94.1% (inactive); in test [6] (setting [9]), 91.4%; in test [6] (setting [10]), 94.1%. In addition, the Her2 level in test [2] is 106% (inactive). In test [6] (H69AR cells + 2 uM doxorubicin), the differential viability (reversal) is 2.63% (inactive). Further, the inhibition in test [7] is -5.53% (inactive); in test [8] it was 1.97% (inactive).

Take `O=C(O)C1CCCN1C(=O)Nc1ccc(F)cc1` (stereo not given): the viability was 87% in test [1]; 87% (inactive) in test [3]; 106% (inactive) in test [4]; 93.6% (inactive) in test [5]; 83.1% in test [6] (setting [9]); 93.6% in test [6] (setting [10]). Besides, the Her2 level in test [2] was 90.5% (inactive). Besides, the differential viability (reversal) in test [6] (H69AR cells + 2 uM doxorubicin) is 10.5% (inactive). The inhibition was -4.73% (inactive) in test [7] and -8.5% (inactive) in test [8].

`O=C(CSc1nc2ccccc2c(=O)n1CCC(=O)N1CCCCC1)NCc1ccccc1`: the viability in test [1] was 102%; in test [3], 102% (inactive); in test [4], 99.5% (inactive); in test [5], 81.8% (inactive); in test [6] (setting [9]), 95.1%; in test [6] (setting [10]), 81.8%. Moreover, the Her2 level in test [2] is 80% (inactive). Also, the differential viability (reversal) in test [6] (H69AR cells + 2 uM doxorubicin) was -13.3% (inactive). In addition, the values for the inhibition in test [7] and in test [8] were -1.84% (inactive) and -2.86% (inactive), respectively.

Consider `O=C(O)CCCC(=O)NCCc1ccncc1`, for which the viability in test [1] was 98%; in test [3], 98% (inactive); in test [4], 97% (inactive); in test [5], 107% (inactive); in test [6] (setting [9]), 98.5%; in test [6] (setting [10]), 107%. In addition, the Her2 level in test [2] was 89% (inactive). Also, the differential viability (reversal) in test [6] (H69AR cells + 2 uM doxorubicin) was 7.97% (inactive). For the same compound, the inhibition was -1.84% (inactive) in test [7] and -1.27% (inactive) in test [8].

As for `CCOC(=O)c1ccc(-n2c(=O)[nH]c3ccccc3c2=O)cc1`, the viability is 102% in test [1]; 102% (inactive) in test [3]; 105% (inactive) in test [4]; 93.1% (inactive) in test [5]; 90.4% in test [6] (setting [9]); 93.1% in test [6] (setting [10]). Further, in test [2], the Her2 level was 120% (inactive). In test [6] (H69AR cells + 2 uM doxorubicin), the differential viability (reversal) is 2.73% (inactive). Besides, the inhibition in test [7] is 3.07% (inactive); in test [8] it was -2.74% (inactive).

`O=C(NC1CC1)C1CCN(c2ccc(S(=O)(=O)N3CCOCC3)cc2)CC1`: the viability in test [1] is 92.5%; in test [3], 92.5% (inactive); in test [4], 83% (inactive); in test [5], 94.7% (inactive); in test [6] (setting [9]) it was 77.7%; in test [6] (setting [10]) it was 94.7%. The Her2 level in test [2] is 138% (inactive). Further, in test [6] (H69AR cells + 2 uM doxorubicin), the differential viability (reversal) is 17.1% (inactive). Besides, the results for the inhibition in test [7] and in test [8] were -0.13% (inactive) and -10% (inactive), respectively.

`O=C(c1ccccc1-c1ccccc1)N1CCN(c2ccccn2)CC1`: the viability in test [1] is 69.5%; in test [3], 69.5% (inactive); in test [4], 58.8% (inactive); in test [5], 16% (active); in test [6] (setting [9]), 73.7%; in test [6] (setting [10]), 16%. In addition, the Her2 level in test [2] is 93% (inactive). In test [6] (H69AR cells + 2 uM doxorubicin), the differential viability (reversal) was -57.7% (inactive). Moreover, the inhibition in test [7] is -6.76% (inactive); in test [8], -4.75% (inactive).

In the case of `CN(C)S(=O)(=O)NC(c1ccccc1)c1ccccc1`, the viability in test [1] was 93%; in test [3], 93% (inactive); in test [4], 105% (inactive); in test [5], 105% (inactive); in test [6] (setting [9]), 88.9%; in test [6] (setting [10]) it was 105%. In test [2], the Her2 level is 97% (inactive). The differential viability (reversal) in test [6] (H69AR cells + 2 uM doxorubicin) was 15.6% (inactive). Further, the inhibition was -8% (inactive) in test [7] and -2.38% (inactive) in test [8].

Regarding `O=C(O)c1cc2c(s1)CCCC2`, the viability is 88.5% in test [1]; 88.5% (inactive) in test [3]; 104% (inactive) in test [4]; 89.9% (inactive) in test [5]; 91.1% in test [6] (setting [9]); 89.9% in test [6] (setting [10]). For the same compound, the Her2 level in test [2] is 93% (inactive). The differential viability (reversal) in test [6] (H69AR cells + 2 uM doxorubicin) was -1.15% (inactive). For the same compound, the inhibition is -1.03% (inactive) in test [7] and -7.83% (inactive) in test [8].

On to `Cc1ccc(Cl)cc1NC(=O)CSc1nnc(C)n1-c1ccccc1`, for which the viability in test [1] is 90%; in test [3], 90% (inactive); in test [4], 91% (inactive); in test [5], 86.6% (inactive); in test [6] (setting [9]) it was 80.6%; in test [6] (setting [10]), 86.6%. In addition, the Her2 level in test [2] is 79% (inactive). In addition, the differential viability (reversal) in test [6] (H69AR cells + 2 uM doxorubicin) is 6.06% (inactive). The inhibition is -2.63% (inactive) in test [7] and 0.65% (inactive) in test [8].

On to `CC1=CCC(C(C)(C)NC(=O)c2ccccc2)C/C1=N\O` (stereo not given), for which the viability was 104% in test [1]; 104% (inactive) in test [3]; 112% (inactive) in test [4]; 106% (inactive) in test [5]; 88.6% in test [6] (setting [9]); 106% in test [6] (setting [10]). In addition, in test [2], the Her2 level was 98.5% (inactive). The differential viability (reversal) in test [6] (H69AR cells + 2 uM doxorubicin) was 17.3% (inactive). Besides, the inhibition in test [7] is -0.81% (inactive); in test [8] it was 4.44% (inactive).

As to `COc1ccc(N2CC(C(=O)Nc3ccc(F)cc3F)CC2=O)cc1` (stereo not given), the viability is 102% in test [1]; 102% (inactive) in test [3]; 108% (inactive) in test [4]; 96.6% (inactive) in test [5]; 91.4% in test [6] (setting [9]); 96.6% in test [6] (setting [10]). Also, in test [2], the Her2 level was 93.5% (inactive). For the same compound, the differential viability (reversal) in test [6] (H69AR cells + 2 uM doxorubicin) was 5.19% (inactive). The values for the inhibition in test [7] and in test [8] were -3.47% (inactive) and 1.13% (inactive), respectively.

With `CCCn1c(-c2ccc(F)cc2)cnc1SCC(=O)O`, the viability was 128% in test [1]; 128% (inactive) in test [3]; 101% (inactive) in test [4]; 84.8% (inactive) in test [5]; 81.2% in test [6] (setting [9]); 84.8% in test [6] (setting [10]). The Her2 level in test [2] was 98.5% (inactive). For the same compound, the differential viability (reversal) in test [6] (H69AR cells + 2 uM doxorubicin) was 3.56% (inactive). The inhibition in test [7] was -3.33% (inactive); in test [8] it was 2.79% (inactive).

`O=C(C1CCC(N2C(=O)C3CC=CCC3C2=O)CC1)N1CCCCC1` (stereo not given): the viability was 75.5% in test [1]; 75.5% (inactive) in test [3]; 96.3% (inactive) in test [4]; 91.8% (inactive) in test [5]; 83.7% in test [6] (setting [9]); 91.8% in test [6] (setting [10]). Further, the Her2 level in test [2] is 113% (inactive). Also, in test [6] (H69AR cells + 2 uM doxorubicin), the differential viability (reversal) is 8.11% (inactive). In addition, the inhibition in test [7] was 0.64% (inactive); in test [8] it was -5.83% (inactive).

For the origin of these results see PubChem BioAssay.
